Compound activity (PubChem BioAssay)
PG9 Ab binder – PG9 antibody binding by small molecule | 0.43% of 360,000 active | TR-FRET gp120-PG9 antibody binding | inhibition, % at 6.7 µM | AID 624416; in the data active = inhibition above about 8.5%
NR2E3 ag-1 – activates human NR2E3 receptor; Q9Y5X4; CHO-S Gal4-NCOR/VP16-NR2E3 two-hybrid, luciferase; inhibition of corepressor binding, % at 3.98 µM; 0.35% of 360,000 active;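 active = inhibition above the mean of all tested compounds plus 3 SD, cut at about 70% in these data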;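 note: 0% = DMSO with NR2E3 transfected cells and 100% = cells lacking NR2E3 construct; higher means lower luciferase signal from less NR2E3 corepressor binding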
NR2E3 ag-2 – NR2E3 (human) agonism; 0.12% of 320,000 active; Q9Y5X4; GST-NR2E3/biotin-RetCOR TR-FRET, 1536-well; AID 2300; inhibition of corepressor binding, % at 4.78 µM;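 active = percent inhibition above the cutoff of mean plus 3 SD of all tested compounds, set per screening campaign, cut at about 20% in these data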;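 note: 0% = DMSO wells and 100% = biotin wells as full block of FRET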
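Material: NR2E3–RetCOR corepressor complex / Amount: 1.35 nM GST-NR2E3 / Medium: Tris pH 7.5 / Compound: single nominal compound dose of 4.8 µM / Incubation: 5 h at 4 °C / Technique: TR-FRET, Eu(K)-anti-GST donor, streptavidin-D2 acceptor, ex 340, em 617/671 nm / Read-out basis: percent loss of FRET ratio relative to control wells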
NR1D1 modulator – modulates human Rev-erb alpha binding to DNA | P20393 | 0.79% of 370,000 active | activity, % at 10 µM | Rev-erbα–FITC-DNA binding, fluorescence polarization, 90 min;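 active = activity above about 14%, limit read from the data; passing the limit was not always enough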;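 note: 0% = DMSO wells with 35 nM protein and 100% = DMSO wells with 750 nM protein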
Target sequence (P20393 whole entry, looked up): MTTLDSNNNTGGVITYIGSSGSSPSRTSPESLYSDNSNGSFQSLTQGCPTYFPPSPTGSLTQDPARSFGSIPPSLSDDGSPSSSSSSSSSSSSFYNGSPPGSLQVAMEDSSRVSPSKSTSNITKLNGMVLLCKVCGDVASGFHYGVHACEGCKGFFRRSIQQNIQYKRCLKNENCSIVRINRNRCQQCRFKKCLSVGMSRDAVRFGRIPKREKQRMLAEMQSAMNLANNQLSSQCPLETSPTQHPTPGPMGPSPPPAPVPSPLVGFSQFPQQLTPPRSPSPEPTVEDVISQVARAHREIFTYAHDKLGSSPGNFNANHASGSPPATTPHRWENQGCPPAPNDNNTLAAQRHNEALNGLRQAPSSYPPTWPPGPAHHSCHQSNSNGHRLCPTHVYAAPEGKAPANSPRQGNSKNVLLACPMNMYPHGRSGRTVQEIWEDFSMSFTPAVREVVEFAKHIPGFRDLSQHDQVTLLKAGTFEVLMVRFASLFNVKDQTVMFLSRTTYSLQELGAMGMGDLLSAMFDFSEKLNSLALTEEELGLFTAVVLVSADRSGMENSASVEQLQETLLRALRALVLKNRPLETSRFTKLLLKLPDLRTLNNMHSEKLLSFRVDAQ
NR2E3 ag confirm-1 – NR2E3 (human) agonism, confirmation. 39% of 360 active. shares compounds with NR2E3 ag-2. cell-free NR2E3 corepressor release, TR-FRET, 5 h. activation (reported as inhibition), % at 3.98 µM; in the data active = activation above about 20%
PPARg-NCOR2 ag – counter-screen for NR2E3 agonists: human PPARgamma-NCOR2 interaction agonists. shares compounds with NR2E3 ag-2. TR-FRET PPARg-NCOR2 coregulator interaction, biochemical. inhibition, % at 3.98 µM. 45% of 360 active. AID 504787; in the data active = inhibition above about 20%;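 note: 0% = DMSO vehicle and 100% = wells without protein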
NR2E3 ag confirm-2 – NR2E3 agonism confirmed in two-hybrid assay; shares compounds with NR2E3 ag-1; 51% of 2,300 active; inhibition, % at 3.98 µM; CHO-S mammalian two-hybrid NR2E3-NCOR, luciferase luminescence;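 active = average inhibition above a cutoff equal to the mean inhibition of all tested compounds plus one SD, cut at about 70% in these data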;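 note: 0% = DMSO in NR2E3 cells and 100% = DMSO in cells lacking NR2E3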
GAL4-VP16 luc – counter-screen for NR2E3 agonists: GAL4-VP16 reporter inhibitors; shares compounds with NR2E3 ag-1; CHO-S GAL4-VP16 luciferase reporter, luminescence; inhibition, % at 3.98 µM; 29% of 2,300 active;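 active = mean inhibition above a cutoff equal to the average over all tested compounds plus one standard deviation, cut at about 70% in these data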;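 note: luciferase from a UAS reporter driven by GAL4-VP16 transactivation; 0% = DMSO with VP16-transfected cells and 100% = DMSO with cells lacking VP16; higher means less reporter light so more repression of VP16 activity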
PG9 bind confirm – confirmation of small molecules binding HIV-1 gp120 antibody PG9 | shares compounds with PG9 Ab binder | TR-FRET PG9 antibody binding, biochemical | inhibition, % at 6.7 µM | 90% of 1,500 active; in the data active = inhibition above about 9%
PGV04 counter – PGV04 control antibody binding, counter-screen | shares compounds with PG9 Ab binder | TR-FRET PGV04 antibody-gp120 binding, biochemical | inhibition, % at 6.7 µM | 95% of 1,500 active; in the data active = inhibition above about 9.5%
PG9 bind DR – small molecules binding HIV-1 gp120 antibody PG9 | TR-FRET PG9 antibody-gp120 binding inhibition | 95 tested, under 10 active | IC50, µM | AID 651848 | shares compounds with PG9 Ab binder; in the data active = IC50 below about 10 µM
PGV04 DR counter – binds control antibody PGV04 in PG9 counter-screen; shares compounds with PG9 Ab binder; AID 651937; 20% of 95 active; TR-FRET binding to control antibody PGV04; IC50, µM
PG126 DR counter – binds control antibody PG126 in PG9 counter-screen | shares compounds with PG9 Ab binder | TR-FRET binding to antibody PG126, counterscreen | IC50, µM | 20% of 95 active | AID 651939
Rev-erbA confirm – confirmation of modulators of human Rev-erb alpha DNA binding; activation, % at 25 µM; 61% of 3,000 active; shares compounds with NR1D1 modulator; Rev-erb alpha FITC-DNA binding, fluorescence polarization, 90 min;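 active = activation at or above a set limit, or at least 3 SD above the negative control mean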;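 note: 0% = 35 nM protein with DMSO and 100% = 750 nM protein high control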
RORg counter – RORgamma DNA-binding activity, dose-response counter-screen | AID 1259320 | IC50, µM | shares compounds with NR1D1 modulator | purified RORgamma protein-FITC-DNA binding, fluorescence polarization | 8% of 910 active;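 active = Compounds whose fitted half-maximal concentration for disrupting protein-DNA binding is below 10 micromolar; the record names Rev-erb in its text, so the target is in doubt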
* marks the source's active call; other numbers are inactive results. An excerpt weighted towards active compounds, which were near 1.5% of everything screened. Cut-off read from the data, not from the text of the source, unless noted: active = IC50 below about 9 µM; inactive = the rest.

`CCOC(=O)N1CCN(C(=O)C[C@H]2C[C@@]3(C(=O)OC)C(=C[C@H](COCc4ccccc4)O[C@@H]3C)N(Cc3ccc(Cl)cc3Cl)C2=O)CC1` gave NR1D1 modulator -1.
`CC(=O)c1c2c3c(cccc3n(C)c1=O)C(=O)c1ccccc1-2` gave NR2E3 ag-2 0.
`COC(=O)[C@H](C(C)C)N1CCc2nnn(CC3CCCCC3)c2-c2ccccc2S1(=O)=O` gave NR1D1 modulator 1.
Screening OC(c1ccccc1)(c1ccccc1)C1CCN(CCCOc2ccc(Br)cc2)CC1 returned NR1D1 modulator 0.
`COc1ccc(C(C)=O)cc1Cn1c(C)c(C(=O)NCc2cccc(Cl)c2)sc1=O` gave PG9 Ab binder 0, NR2E3 ag-1 27 and NR1D1 modulator 8.
`COc1cccc(OCc2nc3ncc(Br)cc3[nH]2)c1` gave PG9 Ab binder 51*, NR2E3 ag-1 -108, NR2E3 ag-2 20*, NR1D1 modulator 26*, NR2E3 ag confirm-1 11, PPARg-NCOR2 ag 26*, PG9 bind confirm 52*, PGV04 counter 64* and Rev-erbA confirm 17*.
For O=C(CSc1ncnc2c1oc1ccccc12)c1cccs1 the results were PG9 Ab binder 29*, NR2E3 ag-1 -64, NR2E3 ag-2 31*, NR1D1 modulator 73*, NR2E3 ag confirm-1 25*, PPARg-NCOR2 ag 25*, PG9 bind confirm 30*, PGV04 counter 52*, Rev-erbA confirm 66* and RORg counter >40.
Screening COC(=O)C1CN(Cc2ccc(C)cc2)CCS(=O)(=O)N1Cc1cn(Cc2ccc(OC)cc2)nn1 (stereo not given) returned NR1D1 modulator -4.
For O=C(O)c1ccc(-n2cccc2/C=C2/SC(=O)N(CC(=O)N3CCCC3)C2=O)cc1 the results were PG9 Ab binder -2, NR2E3 ag-1 -54, NR2E3 ag-2 21*, NR1D1 modulator -20, NR2E3 ag confirm-1 18 and PPARg-NCOR2 ag 6.
For CC(=O)Nc1ccc(NC(=O)C(C)OC(=O)/C(C#N)=C/c2ccc(N(C)C)cc2)cc1 (stereo not given) the results were PG9 Ab binder 17*, NR2E3 ag-1 -46, NR2E3 ag-2 34*, NR1D1 modulator 18*, NR2E3 ag confirm-1 30*, PPARg-NCOR2 ag 30*, PG9 bind confirm 20*, PGV04 counter 37* and Rev-erbA confirm 14*.
For COc1ccc(Cn2cc(CN3[C@H](Cc4ccccc4)COc4cc(Br)ccc4S3(=O)=O)nn2)cc1 the results were NR1D1 modulator 0.
`Cc1ccc2c(c1)nnn2C1CCN(S(=O)(=O)c2ccc(C(=O)O)cc2)CC1` gave PG9 Ab binder 1, NR2E3 ag-1 -20, NR2E3 ag-2 0 and NR1D1 modulator -2.
`Cc1ccc(NC(=S)Nc2nc(CC(=O)Nc3ccccc3)cs2)cc1` gave PG9 Ab binder 16*, NR2E3 ag-1 -13, NR2E3 ag-2 20*, NR1D1 modulator 101*, NR2E3 ag confirm-1 13, PPARg-NCOR2 ag 13, PG9 bind confirm 11*, PGV04 counter 9.7*, PG9 bind DR >67, PGV04 DR counter inactive, PG126 DR counter inactive, Rev-erbA confirm 91* and RORg counter >40.
For COc1cccc(NC(=S)Nc2cc(C)cc(C)n2)c1 the results were PG9 Ab binder -1, NR2E3 ag-1 -90, NR2E3 ag-2 31*, NR1D1 modulator 31*, NR2E3 ag confirm-1 30*, PPARg-NCOR2 ag 39* and Rev-erbA confirm 8.
For C=CCN(CC#CC1=CCCCC1)Cc1ccc(OC)cc1OC the results were NR1D1 modulator 5.
Cc1ccccc1CNc1ncnc2cc(Cl)ccc12 was read as PG9 Ab binder 90*, NR2E3 ag-1 6, NR2E3 ag-2 79*, NR1D1 modulator 239*, NR2E3 ag confirm-1 82*, PPARg-NCOR2 ag 82*, PG9 bind confirm 90*, PGV04 counter 96*, Rev-erbA confirm 189* and RORg counter 2.1*.
`Cc1cccc(NC(=O)CSc2ncnc3c2oc2ccccc23)c1` gave PG9 Ab binder 66*, NR2E3 ag-1 5, NR2E3 ag-2 60*, NR1D1 modulator 601*, NR2E3 ag confirm-1 66*, PPARg-NCOR2 ag 72*, PG9 bind confirm -39, PGV04 counter 47*, Rev-erbA confirm 631* and RORg counter 1*.
Screening CCn1c2ccccc2c2cc(C=Nn3c(-c4ccccn4)n[nH]c3=S)ccc21 returned NR1D1 modulator -3.
`C=CCN=C1NN=C(c2cc(C)n(CC=C)c2C)CS1` gave PG9 Ab binder -1, NR2E3 ag-1 55, NR2E3 ag-2 -1, NR1D1 modulator -7, NR2E3 ag confirm-2 55 and GAL4-VP16 luc 32.
For CCOC(=O)c1sc(NC(=O)c2ccco2)nc1-c1ccccc1 the results were PG9 Ab binder 10*, NR2E3 ag-1 6, NR2E3 ag-2 20*, NR1D1 modulator 46*, NR2E3 ag confirm-1 9, PPARg-NCOR2 ag 25*, PG9 bind confirm 30*, PGV04 counter 57* and Rev-erbA confirm 25*.
Screening CN(c1ccc(Cl)cc1)c1cc(=O)n(C)c2ccccc12 returned PG9 Ab binder 1, NR2E3 ag-1 -20, NR2E3 ag-2 21*, NR1D1 modulator 22*, NR2E3 ag confirm-1 3, PPARg-NCOR2 ag 5 and Rev-erbA confirm 18*.
